Measurements reported in ChEMBL document CHEMBL1156469 (2007).
Calls of active or inactive are those of the source. No cut-off for these calls is given here.

What was measured:
[1] = Reversal of increase in BMP2 expression in mouse MC3T3-E1 cells expressing pBMP2/mERE mutant at 1 uM after 4 hrs by luciferase method; format: functional, cell-based
[2] = test system: Osteoblast; assay: Effect on growth differentiation factor 10 gene expression in rat primary osteoblast cells assessed as expression ratio of treated to untreated control by microarray analysis; format: functional
Outline: (§1)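 Resveratrol-treated and vehicle-treated primary osteoblasts were profiled on a mouse osteogenesis-focused cDNA array (GEArray Q series) built to track gene expression during osteogenic differentiation. Each gene's signal in treated cells was expressed as a ratio to untreated control.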

[3] = Reversal of increase in BMP2 expression in mouse MC3T3-E1 cells expressing small interfering RNA for FOXA1 protein at 1 uM by Western blot; format: functional, cell-based
[4] = test system: Osteoblast; assay: Inhibition of etoposide-induced apoptosis in rat primary osteoblast cells after 24 hrs by flow cytometry; format: functional, cell-based
Outline: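 Cells washed in PBS, held 30 min in 0.5% Triton X-100/PBS/0.05% RNase A, then propidium iodide (50 μg/ml) added and kept on ice 15–30 min. Apoptosis is the hypodiploid fraction below the G0/G1 peak, by flow cytometry. Run in triplicate and repeated on three occasions.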

[5] = test system: Osteoblast; assay: Effect on ubiquitin-conjugating enzyme E2D 3 gene expression in rat primary osteoblast cells assessed as expression ratio of treated to untreated control by microarray analysis; format: functional
Outline: (§2)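 GEArray Q series Mouse Osteogenesis cDNA array profiling osteogenic-differentiation genes in treated versus vehicle-treated primary osteoblasts.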

[6] = biological target: T1, Alkaline phosphatase (Mus musculus) (UniProt Q9EQ79); assay: Inhibition of induction of ALP activity in mouse MC3T3-E1 cells at 1 uM after 48 hrs in presence of BMP2-specific neutralizing antibody; format: cell-based
T1 sequence (whole entry): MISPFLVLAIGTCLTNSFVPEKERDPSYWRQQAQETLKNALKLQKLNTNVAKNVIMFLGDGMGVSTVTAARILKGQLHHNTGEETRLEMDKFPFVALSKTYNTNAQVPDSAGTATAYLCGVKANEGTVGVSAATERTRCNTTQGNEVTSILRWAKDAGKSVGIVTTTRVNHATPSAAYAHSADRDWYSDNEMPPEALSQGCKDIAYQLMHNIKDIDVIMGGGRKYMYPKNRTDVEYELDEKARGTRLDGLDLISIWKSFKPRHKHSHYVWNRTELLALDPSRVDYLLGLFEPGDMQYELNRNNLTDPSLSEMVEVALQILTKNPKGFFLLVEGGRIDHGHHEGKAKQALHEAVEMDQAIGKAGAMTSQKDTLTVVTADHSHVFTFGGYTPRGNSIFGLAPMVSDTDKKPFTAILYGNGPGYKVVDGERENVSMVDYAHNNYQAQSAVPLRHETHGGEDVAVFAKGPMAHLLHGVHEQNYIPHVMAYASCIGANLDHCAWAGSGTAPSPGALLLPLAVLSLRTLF

[7] = test system: MDA-MB-231; assay: Reduction in anchorage-independent colony formation of human MDA-MB-231 cells at 1 uM by soft agar colony forming assay; format: functional, cell-based
Outline: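 Seeded in 0.35% noble agar in DMEM/10% FBS over a 0.7% agar bed. Colonies of at least 50 μm counted after 3 weeks under a dissecting microscope, six replicates per treatment. Three separate experiments.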

[8] = test system: Rattus norvegicus; assay: Antiapoptotic activity against osteoblasts in ovariectomized Wistar rat at 10 mg/kg after 10 weeks; format: functional, organism-based; set-up: dose 10 mg/kg
Outline: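 After 10 weeks, lumbar vertebrae were removed. Apoptotic osteoblasts were detected by TUNEL staining (Klenow FragEL) in undecalcified, plastic-embedded sections. Values are means ± S.D.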

[9] = test system: Osteoblast; assay: Effect on MAD homolog 4 gene expression in rat primary osteoblast cells assessed as expression ratio of treated to untreated control by microarray analysis; format: functional
[10] = test system: MC3T3-E1; assay: Reversal of induction in nuclear translocation of ERalpha in mouse MC3T3-E1 cells at 1 uM in presence of PP2; format: functional, cell-based
Outline: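 Src phosphorylation, ERα nuclear translocation and BMP-2 protein analysed by Western blot with ECL detection. Three independent experiments.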

[11] = test system: Osteoblast; assay: Effect on matrix metalloprotease 2 gene expression in rat primary osteoblast cells assessed as expression ratio of treated to untreated control by microarray analysis; format: functional; outline: as §1
[12] = test system: Osteoblast; assay: Increase in osteocalcin levels in rat primary osteoblast cells at 1 uM after 72 hrs by ELISA; format: functional, cell-based
Outline: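 Cells treated with 1 μm for 72 h; osteocalcin or osteopontin in culture medium by sandwich ELISA, HRP-streptavidin/TMB, 450 nm; percent change versus untreated control.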

[13] = test system: Osteoblast; assay: Effect on epidermal growth factor gene expression in rat primary osteoblast cells assessed as expression ratio of treated to untreated control by microarray analysis; format: functional
[14] = biological target: Alkaline phosphatase (Rattus norvegicus) (UniProt Q9JKS8); assay: Inhibition of induction of ALP activity in rat primary osteoblast cells at 1 uM after 48 hrs in presence of BMP2-specific neutralizing antibody; format: cell-based
Alkaline phosphatase (Rattus norvegicus), sequence (Q9JKS8 as listed by the source): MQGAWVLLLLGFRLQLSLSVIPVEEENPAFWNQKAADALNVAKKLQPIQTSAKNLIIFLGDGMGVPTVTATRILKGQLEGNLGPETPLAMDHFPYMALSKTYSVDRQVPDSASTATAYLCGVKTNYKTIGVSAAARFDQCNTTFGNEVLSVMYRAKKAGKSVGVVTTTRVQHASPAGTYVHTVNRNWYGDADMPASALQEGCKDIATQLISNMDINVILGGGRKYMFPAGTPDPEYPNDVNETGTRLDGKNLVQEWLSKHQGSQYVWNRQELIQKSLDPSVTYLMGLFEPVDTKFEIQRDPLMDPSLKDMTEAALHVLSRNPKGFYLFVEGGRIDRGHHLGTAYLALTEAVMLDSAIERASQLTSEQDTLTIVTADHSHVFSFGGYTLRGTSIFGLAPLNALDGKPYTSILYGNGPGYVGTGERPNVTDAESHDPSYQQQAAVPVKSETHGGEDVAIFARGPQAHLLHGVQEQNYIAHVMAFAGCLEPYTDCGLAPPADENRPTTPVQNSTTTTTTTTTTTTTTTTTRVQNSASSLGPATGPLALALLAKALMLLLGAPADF

[15] = test system: Osteoblast; assay: Increase in BMP2 mRNA levels in rat primary osteoblast cells at 1 uM by RT-PCR method; format: functional, cell-based
Outline: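 Cells treated with 1 μm for 48 h; BMP-2 mRNA measured by quantitative real-time RT-PCR (SYBR Green, 0.5 μm each primer, 4 mm MgCl2, fluorescence read at 82 °C) and normalized.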

[16] = biological target: Forkhead box protein O3 (Homo sapiens) (UniProt O43524); assay: Inhibition of IGF-induced FOXO3a phosphorylation at Thr32 residue in human MDA-MB-231 cells by Western blot; format: cell-based
Forkhead box protein O3 (Homo sapiens), sequence (O43524 whole entry): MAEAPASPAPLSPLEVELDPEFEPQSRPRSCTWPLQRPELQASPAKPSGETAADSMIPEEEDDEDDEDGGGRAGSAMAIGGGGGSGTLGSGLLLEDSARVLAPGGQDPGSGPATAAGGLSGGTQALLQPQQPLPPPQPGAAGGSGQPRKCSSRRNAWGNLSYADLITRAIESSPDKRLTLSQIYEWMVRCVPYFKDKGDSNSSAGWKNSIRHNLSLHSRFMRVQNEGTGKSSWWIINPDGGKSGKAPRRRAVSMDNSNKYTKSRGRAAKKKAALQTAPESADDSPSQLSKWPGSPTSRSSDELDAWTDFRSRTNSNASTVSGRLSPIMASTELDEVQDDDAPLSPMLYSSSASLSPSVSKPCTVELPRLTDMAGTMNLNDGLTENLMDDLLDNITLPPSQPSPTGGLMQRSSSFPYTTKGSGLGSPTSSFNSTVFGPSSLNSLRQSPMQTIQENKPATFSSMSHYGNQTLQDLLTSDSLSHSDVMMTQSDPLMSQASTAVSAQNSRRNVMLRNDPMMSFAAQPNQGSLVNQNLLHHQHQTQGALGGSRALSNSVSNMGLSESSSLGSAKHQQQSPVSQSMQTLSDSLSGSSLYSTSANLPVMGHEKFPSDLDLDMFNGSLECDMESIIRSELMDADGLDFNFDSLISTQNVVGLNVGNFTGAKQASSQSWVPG
Outline: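 MDA-MB-231 breast cancer cells, control or resveratrol-treated, then exposed or not to IGF. Lysates resolved by SDS-PAGE, transferred to nitrocellulose, probed with specific primary and secondary antibodies, and detected by ECL. Membranes stripped and reprobed where indicated.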

[17] = test system: MC3T3-E1; assay: Inhibition of antiapoptotic activity in mouse MC3T3-E1 cells at 1 uM after 48 hrs in presence of BMP2-specific neutralizing antibody; format: functional, cell-based
[18] = test system: Osteoblast; assay: Effect on transforming growth factor beta 3 gene expression in rat primary osteoblast cells assessed as expression ratio of treated to untreated control by microarray analysis; format: functional; outline: as §1
[19] = test system: Osteoblast; assay: Increase in bone morphogenetic protein 2 gene expression in rat primary osteoblast cells assessed as expression ratio of treated to untreated control by microarray analysis; format: functional; outline: as §2
[20] = test system: Osteoblast; assay: Effect on procollagen 1 alpha 1 gene expression in rat primary osteoblast cells assessed as expression ratio of treated to untreated control by microarray analysis; format: functional; outline: as §1
[21] = test system: Osteoblast; assay: Effect on integrin alpha V gene expression in rat primary osteoblast cells assessed as expression ratio of treated to untreated control by microarray analysis; format: functional; outline: as §1
[22] = Reversal of increase in pBMP2 expression in rat primary osteoblast cells at 1 uM by luciferase method in presence of PP2; format: functional, cell-based
[23] = test system: MC3T3-E1; assay: Reversal of increase in ER.DNA complex in mouse MC3T3-E1 cells expressing small interfering RNA for FOXA1 protein at 1 uM by RT-PCR; format: functional, cell-based
[24] = test system: Osteoblast; assay: Effect on bone morphogenetic protein 8b gene expression in rat primary osteoblast cells assessed as expression ratio of treated to untreated control by microarray analysis; format: functional
[25] = test system: Osteoblast; assay: Increase in BMP2 levels in rat primary osteoblast cells at 1 uM by Western blot; format: functional, cell-based; details: TDE = time-dependent effect
Outline: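 Osteoblasts treated with 1 μm for the indicated times; lysates resolved by SDS-PAGE, transferred to nitrocellulose, probed with anti-BMP-2, ECL detection.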

In the case of Oc1ccc(/C=C/c2cc(O)cc(O)c2)cc1 [RESVERATROL], the Activity [1] is reported as 80%, the Ratio [2] is reported as 0.93 and the Activity [3] is reported as “Active”. The Activity [4] was “Active”, the Ratio [5] was 3.73 and the Activity [6] was “Active”. The Activity [7] was “Active”, the Activity [8] was “Active” and the Ratio [9] was 2.63. The Activity [10] was “Active”, the Ratio [11] was 0.46 and the Activity [12] was “Active”. The Ratio [13] was 0.55, the Activity [14] was “Active” and the Activity [15] was “Active”. For the same molecule, the Activity [16] was “Active”, the Activity [17] was “Active” and the Ratio [18] was 2.56. The Ratio [19] was 12.75, the Ratio [20] was 9.67 and the Ratio [21] was 4.64. The Activity [22] was “Active”, the Activity [23] was “Active” and the Ratio [24] was 1.82. For the same molecule, the Activity [25] was “tde”.
